Source: PubChem BioAssay
MEKK3 PB1 HTS = modulators (inhibitors or enhancers) of MEK5 binding to human MEKK3 PB1 domain. 290,000 compounds, 1.4% hits. bead-based flow cytometry, Alexa488-MEK5 binding to MEKK3; actives lie on both sides; 0 = blocked by unlabeled MEK5, 100 = vehicle. binding response (% of control), % at 10 µM. AID 1529;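 active = binding response more than 3 SD above or below the average of its plate-row segment, actives on both sides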;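 also: Alexa488 bead fluorescence after subtracting the streptavidin-only scavenger bead signal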
Target sequence (Q99759 whole entry, looked up, the tested form may be a part): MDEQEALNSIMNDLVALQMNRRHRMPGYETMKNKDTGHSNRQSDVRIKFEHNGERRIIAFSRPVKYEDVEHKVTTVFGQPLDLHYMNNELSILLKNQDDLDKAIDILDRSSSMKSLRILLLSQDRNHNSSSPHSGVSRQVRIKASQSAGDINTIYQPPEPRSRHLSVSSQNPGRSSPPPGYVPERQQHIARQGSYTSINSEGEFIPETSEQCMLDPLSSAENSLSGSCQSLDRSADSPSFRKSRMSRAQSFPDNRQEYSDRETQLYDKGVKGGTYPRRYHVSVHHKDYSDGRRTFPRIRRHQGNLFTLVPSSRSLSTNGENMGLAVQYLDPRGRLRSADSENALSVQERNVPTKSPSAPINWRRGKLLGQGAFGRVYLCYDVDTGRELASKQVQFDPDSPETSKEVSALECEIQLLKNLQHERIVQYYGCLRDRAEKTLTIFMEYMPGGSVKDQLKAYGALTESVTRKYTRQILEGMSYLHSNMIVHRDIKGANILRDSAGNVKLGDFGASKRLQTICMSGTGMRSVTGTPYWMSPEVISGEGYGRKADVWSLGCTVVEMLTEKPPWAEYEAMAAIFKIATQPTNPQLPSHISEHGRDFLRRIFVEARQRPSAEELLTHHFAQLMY
MEKK2mut PB1 HTS = signal of MEK5 binding to mutant human MEKK2 PB1 domain | bead flow cytometry, Alexa488-MEK5 binding to MEKK2 mutant | percent response, % at 10 µM | 290,000 compounds, 0.35% hits | AID 1530; in the data active = percent response above about 24%, passing the limit was not always enough
MEKK2wt PB1 HTS = raises or lowers MEK5 binding to wildtype human MEKK2 PB1 domain | bead flow cytometry, Alexa488-MEK5 binding to MEKK2 WT; actives lie on both sides | binding response (% of control), % at 10 µM | 290,000 compounds, 1.1% hits; in the data active = binding response below about 67% or above about 130%
Lipid droplet = modulators of hepatic lipid droplet formation | AML12 mouse hepatocytes, oleate lipid droplets, BODIPY imaging | 240,000 compounds, 0.4% hits | inhibition, % at 6.5 µM;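 active = lipid droplet intensity inhibited by at least 50%, with more than 500 cells counted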
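Assay system: AML12 hepatocytes (mouse) / Also added: 100 µM oleic acid challenge / Times: overnight treatment with compound plus oleate / Detection: high-content imaging of BODIPY-stained droplets and DAPI nuclei / Evaluation: % inhibition of lipid droplet signal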
MEKK2wt confirm = raises or lowers MEK5 binding to wildtype human MEKK2, retest; binding response (% of control), % at 10 µM; bead flow cytometry, Alexa488-MEK5 binding to MEKK2 WT; actives lie on both sides; shares compounds with MEKK3 PB1 HTS; 5,900 compounds, 2.4% hits; in the data active = binding response below about 16% or above about 210%; inactive = in between
MEKK2mut confirm = signal of MEK5 binding to mutant human MEKK2, retest; shares compounds with MEKK3 PB1 HTS; bead flow cytometry, Alexa488-MEK5 binding to MEKK2 mutant; percent response, % at 10 µM; 5,900 compounds, 2% hits; in the data active = percent response mostly above about 71%, no sharp cut-off; inactive = mostly below about 38%;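 also: higher means compound restores mutant binding toward wildtype level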
MEKK3-MEK5 inh = confirmation of inhibitors of MEK5 binding to human MEKK3. shares compounds with MEKK3 PB1 HTS. bead flow cytometry, Alexa488-MEK5 binding to MEKK3; active compounds read low. binding response (% of control), % at 10 µM. 5,900 compounds, 1.8% hits;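 active = binding response below 72% of control, or above a set upper limit, though filed actives all read lower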;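 also: 100% = DMSO only wells and 0% = binding blocked by excess unlabeled MEK5; lower values mean stronger disruption of MEK5 binding to MEKK3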
* = called active by the depositor; [ ] = another dose, or the depositor's remark. Sampled rows, rich in hits. Any-hit rate of the full collection: about 2.6%.

What do the screens show for `Cc1cccc(N2CCN(C(=O)c3ccncc3)CC2C)c1` (configuration not stated)?
MEKK3 PB1 HTS: 98; MEKK2mut PB1 HTS: -7; MEKK2wt PB1 HTS: 97; Lipid droplet: 9

How did COc1ccc(S(=O)(=O)NCC2CCCN(C(=O)CSC)C2)cc1 (configuration not stated) do in these assays?
MEKK3 PB1 HTS: 103; MEKK2mut PB1 HTS: 4; MEKK2wt PB1 HTS: 105; Lipid droplet: -35

Results for CCOc1ccccc1N1Cc2cc(C)c(C)cc2C1 ?
MEKK3 PB1 HTS: 96; MEKK2mut PB1 HTS: 4; MEKK2wt PB1 HTS: 92; Lipid droplet: -44

Results for COC(=O)Nc1ccc(S(=O)(=O)N2CCCC(C(=O)N3CC(C)OC(C)C3)C2)cc1 (configuration not stated) ?
MEKK3 PB1 HTS: 103; MEKK2mut PB1 HTS: 1; MEKK2wt PB1 HTS: 101; Lipid droplet: -1

What do the screens show for `CCNC(=S)N(CCc1c(C)[nH]c2ccc(F)cc12)Cc1cccnc1`?
MEKK3 PB1 HTS: 107; MEKK2mut PB1 HTS: 35*; MEKK2wt PB1 HTS: 133; MEKK2wt confirm: 121; MEKK2mut confirm: 12; MEKK3-MEK5 inh: 103

What do the screens show for `Nc1ccc(Nc2ccccc2N)cc1`?
MEKK3 PB1 HTS: 60*[inhibitor]; MEKK2mut PB1 HTS: -3; MEKK2wt PB1 HTS: 69; Lipid droplet: 10; MEKK2wt confirm: 78; MEKK2mut confirm: 7; MEKK3-MEK5 inh: 60*

What do the screens show for `Cc1onc(-c2ccccc2Cl)c1C(=O)N(C)Cc1ccccc1`?
MEKK3 PB1 HTS: 103; MEKK2mut PB1 HTS: 4; MEKK2wt PB1 HTS: 105; Lipid droplet: -10

How did Cc1ccc2cc(CN(Cc3ccc4c(c3)OCO4)Cc3nnnn3Cc3ccco3)c(=O)[nH]c2c1C do in these assays?
MEKK3 PB1 HTS: 96; MEKK2mut PB1 HTS: 1; MEKK2wt PB1 HTS: 96; Lipid droplet: -33

What do the screens show for `Cn1c(SCC(=O)O)nnc1-c1ccc(NC(=O)c2ccc(Cl)c(Cl)c2)cc1`?
MEKK3 PB1 HTS: 98; MEKK2mut PB1 HTS: -5; MEKK2wt PB1 HTS: 98; Lipid droplet: 40

Results for COc1ccc(OC)c(N2Cc3cc(C)c(C)cc3C2)c1 ?
MEKK3 PB1 HTS: 8.0*[inhibitor]; MEKK2mut PB1 HTS: -27; MEKK2wt PB1 HTS: 10*[inhibitor]; Lipid droplet: -11; MEKK2wt confirm: 91; MEKK2mut confirm: -5; MEKK3-MEK5 inh: 98

How did CCn1nnnc1-c1ccc(OC)c(S(=O)(=O)NCCc2ccccc2)c1 do in these assays?
MEKK3 PB1 HTS: 45*[inhibitor]; MEKK2mut PB1 HTS: 1; MEKK2wt PB1 HTS: 101; MEKK2wt confirm: 101; MEKK2mut confirm: -1; MEKK3-MEK5 inh: 98

Results for NS(=O)(=O)c1ccc(CCNC(=O)CNC(=O)c2ccc(Oc3ccccc3)cc2)cc1 ?
MEKK3 PB1 HTS: 104; MEKK2mut PB1 HTS: 0; MEKK2wt PB1 HTS: 105; Lipid droplet: -14

What do the screens show for `O=C(/C=C/Nc1ccc(F)c(Cl)c1)c1ccccc1`?
MEKK3 PB1 HTS: 102; MEKK2mut PB1 HTS: 0; MEKK2wt PB1 HTS: 105; Lipid droplet: 12

How did CS/C(N)=N/N=C/c1cc(Br)cc(Br)c1O do in these assays?
MEKK3 PB1 HTS: 129*; MEKK2mut PB1 HTS: 26; MEKK2wt PB1 HTS: 128; Lipid droplet: -28; MEKK2wt confirm: 100; MEKK2mut confirm: 2; MEKK3-MEK5 inh: 100

What do the screens show for `CC1(C)NC(=O)N(CC(O)CN2C(=O)CCC2=O)C1=O` (configuration not stated)?
MEKK3 PB1 HTS: 99; MEKK2mut PB1 HTS: -1; MEKK2wt PB1 HTS: 100; Lipid droplet: 2

How did O=C1CCN(CCc2ccccc2)CCN1[C@H](CSc1ccccc1)Cc1ccccc1 do in these assays?
MEKK3 PB1 HTS: 101; MEKK2mut PB1 HTS: 1; MEKK2wt PB1 HTS: 112; Lipid droplet: -18

How did Cc1ccc(NCC(=O)N/N=C/c2cccc(Oc3ccccc3)c2)cc1 do in these assays?
MEKK3 PB1 HTS: 134*; MEKK2mut PB1 HTS: 1; MEKK2wt PB1 HTS: 107; Lipid droplet: -21; MEKK2wt confirm: 104; MEKK2mut confirm: -3; MEKK3-MEK5 inh: 100

How did CCOC(=O)c1ccc2[nH]c3c(c2c1)CN(C)CC3 do in these assays?
MEKK3 PB1 HTS: 105; MEKK2mut PB1 HTS: 24*; MEKK2wt PB1 HTS: 129; Lipid droplet: 12; MEKK2wt confirm: 124; MEKK2mut confirm: 16; MEKK3-MEK5 inh: 100

Results for CC1CCCN(CCCNC(=O)c2cc3c(s2)-c2ccccc2OC3)C1 (configuration not stated) ?
MEKK3 PB1 HTS: 103; MEKK2mut PB1 HTS: 9; MEKK2wt PB1 HTS: 132; Lipid droplet: -10

Results for Cc1ccc2nc(N3CCN(C(=O)CCCC(=O)O)CC3)nc(-c3ccccc3)c2c1 ?
MEKK3 PB1 HTS: 110; MEKK2mut PB1 HTS: 8; MEKK2wt PB1 HTS: 108; Lipid droplet: 17

Results for Cc1nc2c3cc(F)ccc3n(Cc3ccccc3)c2s1 ?
MEKK3 PB1 HTS: 155*; MEKK2mut PB1 HTS: -1; MEKK2wt PB1 HTS: 111; Lipid droplet: -43; MEKK2wt confirm: 104; MEKK2mut confirm: 7; MEKK3-MEK5 inh: 105

What do the screens show for `Cc1nn(-c2ccc(F)cc2)c2sc(C(=O)O)cc12`?
MEKK3 PB1 HTS: 2.0*[inhibitor]; MEKK2mut PB1 HTS: -29; MEKK2wt PB1 HTS: -1.0*[inhibitor]; Lipid droplet: -10; MEKK2wt confirm: 93; MEKK2mut confirm: -5; MEKK3-MEK5 inh: 99

How did COc1ccc(N2C(=O)CC(Sc3nc(C)cc(C)c3C#N)C2=O)cc1 (configuration not stated) do in these assays?
MEKK3 PB1 HTS: 1.0*[inhibitor]; MEKK2mut PB1 HTS: -3; MEKK2wt PB1 HTS: -7.0*[inhibitor]; Lipid droplet: -4; MEKK2wt confirm: 102; MEKK2mut confirm: 2; MEKK3-MEK5 inh: 106

What do the screens show for `Cc1cccc(N2CCN(C(=O)COc3cc(=O)n(C)c4ccccc34)CC2)c1C`?
MEKK3 PB1 HTS: 103; MEKK2mut PB1 HTS: -2; MEKK2wt PB1 HTS: 100

How did COc1n[nH]c(C(=O)Nc2cc(Cl)ccc2Cl)c1[N+](=O)[O-] do in these assays?
MEKK3 PB1 HTS: 99; MEKK2mut PB1 HTS: -8; MEKK2wt PB1 HTS: 92; Lipid droplet: -1

What do the screens show for `CC(=O)c1ccc(N(C(=O)c2ccco2)C(C(=O)NC2CCCC2)c2cccs2)cc1` (configuration not stated)?
MEKK3 PB1 HTS: 101; MEKK2mut PB1 HTS: -4; MEKK2wt PB1 HTS: 97; Lipid droplet: -50
